Screening data from PubChem.
Sampled rows, rich in hits. Any-hit rate of the full collection: about 2.3%.
TAAR1 antagonist: human TAAR1 antagonism; 1.5% of 360,000 active; CHO RD-HGA16 TAAR1, Fluo-8 calcium fluorescence, antagonist; AID 624466; inhibition, % at 3 µM;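 active = inhibition above a per-plate cutoff, the mean inhibition of test compounds on that plate plus 3 SD, cut at about 49% in these data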;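 also: 0% = DMSO plus EC80 beta-PEA response and 100% = DMSO alone without agonist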
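Material: RD-HGA16 CHO cells with stable hTAAR1 and Gα16; Dosing: single nominal final test compound concentration of 3 µM; Schedule: seeding 17-24 h prior, 75-min 37 °C, 30-min RT dye loading; Detection: kinetic Fluo-8 calcium fluorescence measurement; Measure: % inhibition from peak post-agonist over basal fluorescence ratio; Benchmarks: vehicle and agonist controls.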
V1aR counter: V1a receptor agonism, counter-screen for OXTR agonists. P37288. CHO-V1R cells, Fluo-8 calcium fluorescence, agonist mode; 0% DMSO, 100% 3 nM vasopressin. activation, % at 3 µM. 0.25% of 320,000 active;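 active = activation above the mean activation of all tested compounds plus 3 SD, per screening run, cut at about 20% in these data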;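 also: signal is peak over basal fluorescence ratio across a 100 second FLIPR read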
Target sequence (P37288 whole entry, looked up): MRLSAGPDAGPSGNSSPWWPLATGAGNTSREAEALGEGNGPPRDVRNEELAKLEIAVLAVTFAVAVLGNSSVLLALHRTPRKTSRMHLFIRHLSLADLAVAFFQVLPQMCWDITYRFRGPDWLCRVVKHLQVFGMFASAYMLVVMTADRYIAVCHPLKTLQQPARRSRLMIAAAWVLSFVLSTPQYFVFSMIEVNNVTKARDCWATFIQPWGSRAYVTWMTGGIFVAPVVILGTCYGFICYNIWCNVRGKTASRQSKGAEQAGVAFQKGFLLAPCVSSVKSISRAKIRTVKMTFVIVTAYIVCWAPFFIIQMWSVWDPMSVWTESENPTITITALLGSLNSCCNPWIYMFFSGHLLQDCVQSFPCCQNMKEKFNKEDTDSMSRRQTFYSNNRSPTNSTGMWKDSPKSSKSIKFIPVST
OXTR ag: activates the human oxytocin receptor; P30559; CHO-OTR cells, Fluo-8 calcium fluorescence; normalized: DMSO 0%, oxytocin 100%; activation, % at 3 µM; 0.32% of 320,000 active; AID 2435;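 active = activation above the mean of all tested compounds plus 3 SD, cutoff set per screening run, cut at about 20% in these data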;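 also: peak over basal fluorescence ratio from a 100 s FLIPR kinetic read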
Target sequence (P30559 whole entry, looked up): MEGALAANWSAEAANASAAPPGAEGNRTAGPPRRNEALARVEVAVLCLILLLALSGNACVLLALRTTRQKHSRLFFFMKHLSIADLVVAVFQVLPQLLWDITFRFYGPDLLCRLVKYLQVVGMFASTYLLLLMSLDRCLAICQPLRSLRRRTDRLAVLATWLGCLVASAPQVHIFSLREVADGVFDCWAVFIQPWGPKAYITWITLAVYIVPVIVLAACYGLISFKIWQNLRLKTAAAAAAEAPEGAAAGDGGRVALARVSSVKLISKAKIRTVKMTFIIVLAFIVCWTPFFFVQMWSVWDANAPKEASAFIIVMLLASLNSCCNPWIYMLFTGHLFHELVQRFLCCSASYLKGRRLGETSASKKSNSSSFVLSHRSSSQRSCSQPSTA
OXTR potentiator: human OXTR potentiation; CHO-OTR cells, Fluo-8 calcium fluorescence, potentiator mode; 0% = oxytocin EC15, 100% = EC100; activation, % at 3 µM; 0.061% of 320,000 active;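 active = activation above that plate's cutoff, the mean activation of tested compounds plus 3 SD, cut at about 6.6% in these data, passing the limit was not always enough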;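 also: 100% uses oxytocin at 75 nM as the full agonist control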
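Measured by – Fluo-8 calcium dye fluorescence · Test system – human OTR in CHO cells · Dosing – one concentration, 3.0 µM compound · Controls – EC15 oxytocin alone as 0%, 75 nM oxytocin as 100% · Evaluation – normalized max/min fluorescence ratio, % activation · Timing – 6 min pre-incubation, 100 s read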
TAAR1 ag: human TAAR1 agonism | Q96RJ0 | CHO RD-HGA16 TAAR1, Fluo-8 calcium fluorescence; vehicle wells 0%, saturating PEA agonist 100% | activation, % at 3 µM | 0.99% of 360,000 active | AID 624467;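 active = activation above the mean activation of all test compounds in the run plus 3 SD, cut at about 38% in these data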
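Repeats: no replicates (n 1) | Material: CHO-derived RD-HGA16 cells with stable Gα16 and human TAAR1 | Technique: Kinetic Fluo-8 calcium fluorescence | Schedule: 17-24 h seeding, 75 min 37 °C dye, 30 min RT | Evaluation: % activation from peak over basal fluorescence ratio, DMSO-to-PEA scaled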
OXTR agonist cf: confirmation of human oxytocin receptor agonists; CHO-OTR cells, Fluo-8 calcium fluorescence, agonist; shares compounds with OXTR ag; 20% of 390 active; activation, % at 3 µM;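 active = mean activation above about 20% derived from the earlier single-dose screen, limit read from the data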;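 also: peak over minimum fluorescence ratio per well during a 100 second FLIPR read; 0% = DMSO alone and 100% = oxytocin high control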
V1R ag counter 3x: counter-screen for oxytocin receptor agonists: V1a receptor agonists. shares compounds with OXTR ag. CHO-V1R cells, Fluo-8 calcium fluorescence, agonist. activation, % at 3 µM. 10% of 390 active;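 active = mean activation over triplicate exceeds the hit threshold set in the earlier primary screen, cut at about 20% in these data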;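 also: peak over basal fluorescence ratio within a 100 second read; 0% = DMSO alone and 100% = 3 nM vasopressin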
OXTR pot cf: confirmation of human oxytocin receptor potentiators. shares compounds with OXTR potentiator. CHO-OTR cells, Fluo-8 calcium fluorescence, potentiation; scaled from low-dose to maximal oxytocin. activation, % at 3 µM. 180 tested, under 10 active. AID 434985;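 active = mean percent activation over triplicates above a cutoff set from solvent-only control plates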;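 also: compounds tested in the presence of an EC15 dose of oxytocin; 0% = EC15 oxytocin with DMSO and 100% = EC100 oxytocin with DMSO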
TAAR1 ag conf: human TAAR1 agonism, confirmed. shares compounds with TAAR1 ag. CHO RD-HGA16 TAAR1, Fluo-8 calcium fluorescence; scaled: DMSO 0%, maximal phenethylamine 100%. activation, % at 3 µM. 82% of 2,400 active. AID 651783;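 active = activation above a cutoff set at the run's mean compound activation plus 3 SD, cut at about 39% in these data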
Ga16 ag counter: nonselective agonism, TAAR1 counter-screen; CHO-Ga16 parental, Fluo-8 calcium fluorescence; normalized to maximal ATP response, DMSO zero; 50% of 2,400 active; activation, % at 3 µM; AID 651787; shares compounds with TAAR1 ag;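 active = activation above the run cutoff, the mean activation over all tested wells plus 3 SD, cut at about 12% in these data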;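 also: 0% = DMSO wells and 100% = maximal ATP response on the peak over basal ratio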
TAAR1 desensitize: counter-screen for human TAAR1 agonists: agonists that desensitize TAAR1. shares compounds with TAAR1 ag. CHO RD-HGA16 hTAAR1, Fluo-8 calcium, beta-PEA response inhibition. 46% of 2,400 active. AID 651951. inhibition, % at 3 µM;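 active = inhibition above the run cutoff, the mean inhibition of all test compounds plus 3 SD, cut at about 49% in these data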;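 also: beta-PEA stimulus applied at its EC80; loss of beta-PEA calcium signal after compound pretreatment read as receptor desensitization; 0% = DMSO with beta-PEA at EC80 and 100% = DMSO alone without agonist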
Ga16 antag count: nonselective Ga16 antagonist in TAAR1 agonist counter-screen; shares compounds with TAAR1 ag; CHO-Ga16 ATP-induced calcium, Fluo-8 fluorescence; inhibition, % at 3 µM; 39% of 2,400 active; AID 651952;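 active = inhibition above the plate's mean compound inhibition plus 3 SD, computed per plate, cut at about 22% in these data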;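 also: 0% = EC80 ATP with DMSO and 100% = DMSO wells without ATP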
The depositor's hits bear a star; ! = not active in a repeat.

What do the screens show for `CC(Oc1ccc(Cl)cc1)C(=O)NNC(=S)NC(=O)c1ccco1` (stereo not drawn)?
TAAR1 antagonist: 49*; V1aR counter: 11; OXTR ag: 26*; OXTR potentiator: -13; TAAR1 ag: 116*; OXTR agonist cf: 38*; V1R ag counter 3x: 42*; TAAR1 ag conf: 79*; Ga16 ag counter: 61*; TAAR1 desensitize: 37; Ga16 antag count: 40*

What do the screens show for `COc1cccc(C(=O)Nc2ccc(NC(=O)Cc3ccccc3)cc2)c1`?
TAAR1 antagonist: 42; V1aR counter: 2; OXTR ag: 24*; OXTR potentiator: -5; TAAR1 ag: 82*; OXTR agonist cf: 0; V1R ag counter 3x: 0; TAAR1 ag conf: 102*; Ga16 ag counter: 23*; TAAR1 desensitize: 67*; Ga16 antag count: 14

What do the screens show for `COc1ccc(N2CCN(C(=O)C3CCN(S(=O)(=O)c4ccc5c(c4)oc(=O)n5C)CC3)CC2)cc1`?
TAAR1 antagonist: -11; V1aR counter: 1; OXTR ag: 2; OXTR potentiator: 13*; TAAR1 ag: 5; OXTR pot cf: -5

Results for CCN(CC(=O)Nc1c(F)cccc1F)C(=O)/C=C/c1ccc2ccccc2n1 ?
TAAR1 antagonist: -12; V1aR counter: 0; OXTR ag: 0; OXTR potentiator: 21*; TAAR1 ag: 6; OXTR pot cf: -5

How did COc1ccc(NC(=O)/C(Cl)=C(/Cl)S(=O)Cc2ccccc2)cn1 (stereo not drawn) do in these assays?
TAAR1 antagonist: 74*; V1aR counter: 1; OXTR ag: -1; OXTR potentiator: 20*; TAAR1 ag: 41*; OXTR pot cf: 5

Results for CC1(c2ccc(OC(F)F)cc2)NC(=O)N(CC(=O)Nc2ccc(Cl)cc2F)C1=O (stereo not drawn) ?
TAAR1 antagonist: 55*; V1aR counter: 19; OXTR ag: 34*; OXTR potentiator: -16; TAAR1 ag: 96*; OXTR agonist cf: 24*; V1R ag counter 3x: 22*; TAAR1 ag conf: 91*; Ga16 ag counter: 47*; TAAR1 desensitize: 53*; Ga16 antag count: 43*

What do the screens show for `Nc1nonc1C(=O)NCCNCc1cc(Br)ccc1OCc1ccc(F)cc1`?
TAAR1 antagonist: 29; V1aR counter: 13; OXTR ag: 20*; OXTR potentiator: -8; TAAR1 ag: 14; OXTR agonist cf: 8; V1R ag counter 3x: 10

How did COc1ccc(-c2nc(CN3CCC(C(=O)NC4CCCC4)CC3)c(C)o2)cc1OC do in these assays?
TAAR1 antagonist: -18; V1aR counter: 0; OXTR ag: 0; OXTR potentiator: 16*; TAAR1 ag: 3; OXTR pot cf: -4

How did Fc1ccccc1CCNc1c2c(nc3ncnn13)CCCC2 do in these assays?
TAAR1 antagonist: 1; V1aR counter: 5; OXTR ag: 6; OXTR potentiator: -9; TAAR1 ag: 30

How did CCN(CC)CCOCCn1c(C)ccc1C do in these assays?
TAAR1 antagonist: 2; TAAR1 ag: 0

How did Cc1cccc(C)c1OCc1cc(C(=O)N2CCN(Cc3nccn3C)CC2)no1 do in these assays?
TAAR1 antagonist: 4; V1aR counter: 2; OXTR ag: 1; OXTR potentiator: -5; TAAR1 ag: 2

What do the screens show for `CCCCOc1ccc(CSCCN)cc1Cl`?
TAAR1 antagonist: -1; V1aR counter: 13; OXTR ag: 21*; OXTR potentiator: -13; TAAR1 ag: 77*; OXTR agonist cf: 7; V1R ag counter 3x: 2; TAAR1 ag conf: 64*; Ga16 ag counter: 10; TAAR1 desensitize: 31; Ga16 antag count: 11

How did CCCN1C(=O)/C(=C/c2c(NCCCOC(C)C)nc3c(C)cccn3c2=O)SC1=S do in these assays?
V1aR counter: 4; OXTR ag: 5; OXTR potentiator: -12

What do the screens show for `COc1ccc2c(c1)[nH]c1c(=O)n(Cc3ccccn3)cnc12`?
TAAR1 antagonist: 5; V1aR counter: -1; OXTR ag: 0; OXTR potentiator: 6; TAAR1 ag: 2

How did COc1ccc(C2CC(=O)C(c3cccc(OC)c3)=CN2Cc2ccccc2)cc1 (stereo not drawn) do in these assays?
TAAR1 antagonist: 8; TAAR1 ag: -1

What do the screens show for `O=C(N[C@H](C(=O)N1CCC[C@H]1C(=O)NC1CCCC1)c1ccccc1)C1CCCC1`?
TAAR1 antagonist: -24; TAAR1 ag: 1

Results for CC(C)CNC(=O)c1cccc(NC(=O)c2ccccc2-c2ccccc2C(=O)O)c1 ?
TAAR1 antagonist: -11; V1aR counter: 2; OXTR ag: 1; OXTR potentiator: -3; TAAR1 ag: 1

How did CC(C)Oc1ccc(C(CCN)C2CCCCC2)cc1 (stereo not drawn) do in these assays?
TAAR1 antagonist: 11; V1aR counter: 6; OXTR ag: 21*; OXTR potentiator: -18; TAAR1 ag: 47*; OXTR agonist cf: 17; V1R ag counter 3x: 8

What do the screens show for `O=S(=O)(NCc1ccccc1)c1cc(Br)ccc1Br`?
TAAR1 antagonist: -15; TAAR1 ag: 0

Results for O=C(NC(=S)Nc1ccccc1N1CCCCC1)c1ccc(-c2cccc([N+](=O)[O-])c2)o1 ?
TAAR1 antagonist: -10; V1aR counter: 0; OXTR ag: -1; OXTR potentiator: -1; TAAR1 ag: 4

Results for COc1ccc(NC(=O)Nc2nccs2)cc1 ?
TAAR1 antagonist: 12; V1aR counter: 1; OXTR ag: 2; OXTR potentiator: -1; TAAR1 ag: 21
